In ChEMBL document CHEMBL1821688, “Synthesis and biological evaluation of (±)-3-(2-(2-fluorobenzyloxy) naphthalen-6-yl)-2-aminopropanoic acid derivatives as novel PTP1B inhibitors” (Eur J Med Chem, 2011):
The source made the active and inactive calls. No cut-off for these calls is given here.

Columns and labels:
[1] = biological target: T1, Tyrosine-protein phosphatase non-receptor type 2 (Homo sapiens, UniProt P17706); assay: Inhibition of TCPTP
T1 sequence (P17706 whole entry): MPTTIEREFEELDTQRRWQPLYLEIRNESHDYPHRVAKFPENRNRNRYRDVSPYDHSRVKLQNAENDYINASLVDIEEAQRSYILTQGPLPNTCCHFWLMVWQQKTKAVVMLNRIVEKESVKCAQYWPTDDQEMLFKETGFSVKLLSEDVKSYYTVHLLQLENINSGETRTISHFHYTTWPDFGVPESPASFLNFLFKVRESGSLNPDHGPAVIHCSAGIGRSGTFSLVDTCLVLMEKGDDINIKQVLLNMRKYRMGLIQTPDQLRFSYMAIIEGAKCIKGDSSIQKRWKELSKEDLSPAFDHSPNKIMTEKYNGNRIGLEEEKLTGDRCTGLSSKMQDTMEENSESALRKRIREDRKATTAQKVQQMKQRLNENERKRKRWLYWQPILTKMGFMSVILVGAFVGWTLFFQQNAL
Procedure, shortened: (§1)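 IC50 values were obtained by regression analysis and reported as mean ± SD of three replicate determinations.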

[2] = biological target: Receptor-type tyrosine-protein phosphatase F (Homo sapiens) (UniProt P10586); assay: Inhibition of human recombinant LAR at 20 ug/mL
[3] = biological target: T2, M-phase inducer phosphatase 2 (Homo sapiens, UniProt P30305); assay: Inhibition of human recombinant CDC25B; procedure, shortened: as §1
T2 sequence (P30305 whole entry): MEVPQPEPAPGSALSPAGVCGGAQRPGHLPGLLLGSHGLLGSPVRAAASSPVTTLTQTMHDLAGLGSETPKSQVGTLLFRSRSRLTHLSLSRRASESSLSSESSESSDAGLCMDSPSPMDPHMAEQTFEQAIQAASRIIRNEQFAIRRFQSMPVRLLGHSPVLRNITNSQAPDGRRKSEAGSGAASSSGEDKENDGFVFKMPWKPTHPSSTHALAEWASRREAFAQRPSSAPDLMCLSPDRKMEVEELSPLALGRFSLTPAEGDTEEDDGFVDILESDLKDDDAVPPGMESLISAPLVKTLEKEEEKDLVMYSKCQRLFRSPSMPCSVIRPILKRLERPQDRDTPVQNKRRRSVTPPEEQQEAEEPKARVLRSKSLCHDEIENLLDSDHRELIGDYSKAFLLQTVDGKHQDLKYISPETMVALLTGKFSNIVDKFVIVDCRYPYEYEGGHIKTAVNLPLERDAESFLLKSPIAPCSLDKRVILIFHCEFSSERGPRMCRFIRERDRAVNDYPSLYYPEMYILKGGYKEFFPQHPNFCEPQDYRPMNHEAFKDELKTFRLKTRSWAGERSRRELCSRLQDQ

[4] = biological target: T3, Tyrosine-protein phosphatase non-receptor type 6 (Homo sapiens, UniProt P29350); assay: Inhibition of human recombinant SHP1 in Tris buffer of pH 8 at 20 ug/mL
[5] = biological target: T4, Tyrosine-protein phosphatase non-receptor type 1 (Homo sapiens, UniProt P18031); assay: Inhibition of PTP1B using p-nitrophenyl phosphate as substrate; procedure, shortened: as §1
T4 sequence (P18031 whole entry): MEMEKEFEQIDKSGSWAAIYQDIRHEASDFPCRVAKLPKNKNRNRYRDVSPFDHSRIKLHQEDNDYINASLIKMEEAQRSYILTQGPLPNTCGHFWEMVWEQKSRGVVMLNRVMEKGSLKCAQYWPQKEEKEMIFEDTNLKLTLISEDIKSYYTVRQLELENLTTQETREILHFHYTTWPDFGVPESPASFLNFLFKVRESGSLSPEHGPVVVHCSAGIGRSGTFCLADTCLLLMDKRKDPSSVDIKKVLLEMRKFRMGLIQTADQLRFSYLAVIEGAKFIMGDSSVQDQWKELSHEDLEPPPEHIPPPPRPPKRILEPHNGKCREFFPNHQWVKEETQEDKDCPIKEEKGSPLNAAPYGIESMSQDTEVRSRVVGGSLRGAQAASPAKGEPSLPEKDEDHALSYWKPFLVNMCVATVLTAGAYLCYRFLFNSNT

[6] = biological target: Receptor-type tyrosine-protein phosphatase alpha (Homo sapiens) (UniProt P18433); assay: Inhibition of human recombinant PTPalpha at 20 ug/mL
[7] = biological target: T3, Tyrosine-protein phosphatase non-receptor type 6; assay: Inhibition of human recombinant SHP1 in Tris buffer at pH 8 using OMPF as substrate; procedure, shortened: as §1
[8] = Selectivity ratio of IC50 for TCPTP to IC50 for PTP1B
[9] = biological target: T5, Tyrosine-protein phosphatase non-receptor type 1 (Homo sapiens) (UniProt P18031); conditions: 2.5 to 10 uM
T5 sequence (whole entry): T4 sequence (P18031 whole entry)

[10] = biological target: T5, Tyrosine-protein phosphatase non-receptor type 1 (Homo sapiens); conditions: 2.5 to 10 uM; remark: listed apart in the source

Receptor-type tyrosine-protein phosphatase alpha (Homo sapiens), sequence (P18433 20-802 limits assumed): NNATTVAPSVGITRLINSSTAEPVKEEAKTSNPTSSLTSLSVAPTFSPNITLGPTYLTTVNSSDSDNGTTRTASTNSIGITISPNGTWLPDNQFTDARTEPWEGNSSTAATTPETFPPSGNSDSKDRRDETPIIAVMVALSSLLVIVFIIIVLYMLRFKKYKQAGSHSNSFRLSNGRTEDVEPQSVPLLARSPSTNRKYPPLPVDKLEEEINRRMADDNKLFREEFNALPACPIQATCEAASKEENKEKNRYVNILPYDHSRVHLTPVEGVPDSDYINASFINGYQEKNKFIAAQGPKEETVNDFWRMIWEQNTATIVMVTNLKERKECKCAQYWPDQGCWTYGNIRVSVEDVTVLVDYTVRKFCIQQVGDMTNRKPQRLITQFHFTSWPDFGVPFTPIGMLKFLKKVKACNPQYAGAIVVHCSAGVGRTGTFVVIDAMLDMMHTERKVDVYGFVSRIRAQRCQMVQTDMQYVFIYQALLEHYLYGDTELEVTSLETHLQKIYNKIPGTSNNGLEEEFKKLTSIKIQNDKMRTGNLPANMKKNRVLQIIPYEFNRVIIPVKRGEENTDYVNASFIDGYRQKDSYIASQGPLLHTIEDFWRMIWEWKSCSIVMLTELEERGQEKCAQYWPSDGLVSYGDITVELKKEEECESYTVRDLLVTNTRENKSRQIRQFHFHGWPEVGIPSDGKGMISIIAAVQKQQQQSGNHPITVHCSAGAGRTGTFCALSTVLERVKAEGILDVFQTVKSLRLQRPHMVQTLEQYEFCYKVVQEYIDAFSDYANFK
Receptor-type tyrosine-protein phosphatase F (Homo sapiens), sequence (P10586 whole entry): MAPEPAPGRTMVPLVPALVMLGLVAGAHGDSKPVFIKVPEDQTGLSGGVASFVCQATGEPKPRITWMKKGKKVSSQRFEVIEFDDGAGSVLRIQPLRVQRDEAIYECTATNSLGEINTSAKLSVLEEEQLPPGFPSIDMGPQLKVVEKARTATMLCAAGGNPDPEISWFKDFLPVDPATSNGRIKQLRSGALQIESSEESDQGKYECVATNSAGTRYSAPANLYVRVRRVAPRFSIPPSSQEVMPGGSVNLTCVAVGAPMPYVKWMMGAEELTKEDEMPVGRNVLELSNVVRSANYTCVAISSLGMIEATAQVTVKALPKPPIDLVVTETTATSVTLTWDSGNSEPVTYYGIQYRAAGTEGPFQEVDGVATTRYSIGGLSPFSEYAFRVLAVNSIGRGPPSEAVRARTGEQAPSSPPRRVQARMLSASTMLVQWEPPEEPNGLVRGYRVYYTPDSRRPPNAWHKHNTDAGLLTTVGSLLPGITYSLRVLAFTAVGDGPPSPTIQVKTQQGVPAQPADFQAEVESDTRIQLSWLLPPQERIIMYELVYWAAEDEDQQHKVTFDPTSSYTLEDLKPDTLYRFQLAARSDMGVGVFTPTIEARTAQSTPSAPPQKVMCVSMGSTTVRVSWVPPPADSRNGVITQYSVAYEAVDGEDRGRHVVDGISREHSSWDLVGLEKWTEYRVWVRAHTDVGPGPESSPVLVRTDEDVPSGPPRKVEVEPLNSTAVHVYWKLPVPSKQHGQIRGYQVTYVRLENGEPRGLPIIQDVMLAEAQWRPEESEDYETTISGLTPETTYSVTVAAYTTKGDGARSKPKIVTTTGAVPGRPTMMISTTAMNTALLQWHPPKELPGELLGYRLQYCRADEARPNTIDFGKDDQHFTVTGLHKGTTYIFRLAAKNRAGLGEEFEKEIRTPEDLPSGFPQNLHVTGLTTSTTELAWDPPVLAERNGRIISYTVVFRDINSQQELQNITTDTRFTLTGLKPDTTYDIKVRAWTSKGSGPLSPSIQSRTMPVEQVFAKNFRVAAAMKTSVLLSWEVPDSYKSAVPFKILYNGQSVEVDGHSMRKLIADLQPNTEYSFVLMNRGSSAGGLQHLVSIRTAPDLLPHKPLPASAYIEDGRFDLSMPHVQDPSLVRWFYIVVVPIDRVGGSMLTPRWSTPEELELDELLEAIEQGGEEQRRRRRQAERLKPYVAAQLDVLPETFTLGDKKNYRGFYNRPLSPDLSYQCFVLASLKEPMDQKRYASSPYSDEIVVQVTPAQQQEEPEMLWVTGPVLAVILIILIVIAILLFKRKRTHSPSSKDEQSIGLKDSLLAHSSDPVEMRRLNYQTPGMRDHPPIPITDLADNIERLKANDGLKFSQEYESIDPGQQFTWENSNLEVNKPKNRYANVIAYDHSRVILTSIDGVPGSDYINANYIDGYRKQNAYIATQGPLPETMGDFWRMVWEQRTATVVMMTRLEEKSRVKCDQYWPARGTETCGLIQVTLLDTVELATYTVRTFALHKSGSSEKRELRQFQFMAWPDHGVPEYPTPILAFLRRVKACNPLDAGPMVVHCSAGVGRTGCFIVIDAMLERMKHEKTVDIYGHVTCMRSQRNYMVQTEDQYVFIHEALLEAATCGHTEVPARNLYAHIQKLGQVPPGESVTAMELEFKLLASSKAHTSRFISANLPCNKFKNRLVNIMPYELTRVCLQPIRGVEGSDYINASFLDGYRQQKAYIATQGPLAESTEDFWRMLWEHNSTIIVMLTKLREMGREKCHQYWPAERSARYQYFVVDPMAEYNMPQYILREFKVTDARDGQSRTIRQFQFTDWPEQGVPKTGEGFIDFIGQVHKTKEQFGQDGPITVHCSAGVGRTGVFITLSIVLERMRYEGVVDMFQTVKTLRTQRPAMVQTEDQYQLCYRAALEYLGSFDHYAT
T3 sequence (P29350 whole entry): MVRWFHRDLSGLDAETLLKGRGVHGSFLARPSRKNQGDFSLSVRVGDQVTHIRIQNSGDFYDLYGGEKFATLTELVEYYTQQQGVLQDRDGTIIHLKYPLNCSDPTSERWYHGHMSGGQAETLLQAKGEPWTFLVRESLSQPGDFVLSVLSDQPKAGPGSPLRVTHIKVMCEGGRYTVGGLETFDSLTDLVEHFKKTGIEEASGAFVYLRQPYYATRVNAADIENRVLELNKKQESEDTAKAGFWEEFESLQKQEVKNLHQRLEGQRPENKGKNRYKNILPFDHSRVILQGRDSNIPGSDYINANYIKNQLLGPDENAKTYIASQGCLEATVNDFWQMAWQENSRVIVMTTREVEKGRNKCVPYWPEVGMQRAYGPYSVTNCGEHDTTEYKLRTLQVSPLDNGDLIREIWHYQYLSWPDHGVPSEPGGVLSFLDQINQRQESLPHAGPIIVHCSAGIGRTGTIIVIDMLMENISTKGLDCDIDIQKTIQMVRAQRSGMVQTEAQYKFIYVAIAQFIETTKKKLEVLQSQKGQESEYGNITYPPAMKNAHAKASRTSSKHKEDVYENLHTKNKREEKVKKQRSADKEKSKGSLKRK

| SMILES | IC50 [1] | inhibition [2] | IC50 [3] | inhibition [4] | IC50 [5] | inhibition [6] | IC50 [7] | Ratio IC50 [8] | inhibition [9] | inhibition [10] |
| --- | --- | --- | --- | --- | --- | --- | --- | --- | --- | --- |
| O=C(CCc1ccccc1)NC(Cc1ccc2cc(OCc3ccccc3F)ccc2c1)C(=O)O (racemic) | 27.3 µM | inactive | 15.2 µM | inactive | 11.4 µM | inactive |  |  |  |  |
| O=C(COc1ccc(Cl)cc1)NC(Cc1ccc2cc(OCc3ccccc3F)ccc2c1)C(=O)O (racemic) | 17.5 µM | inactive | 13.7 µM | inactive | 10.8 µM | inactive |  | 1 |  |  |
| COc1cccc(/C=C/C(=O)NC(Cc2ccc3cc(OCc4ccccc4F)ccc3c2)C(=O)O)c1 (racemic) | 15.2 µM | inactive | 10.7 µM |  | 8.15 µM | inactive | 16.4 µM | 1 |  |  |
| NC(Cc1ccc2cc(OCc3ccccc3F)ccc2c1)C(=O)O (racemic) |  |  |  |  | 24.7 µM |  |  | 1 |  |  |
| O=C(/C=C/c1ccccc1)NC(Cc1ccc2cc(OCc3ccccc3F)ccc2c1)C(=O)O (racemic) | 18.9 µM | inactive | 14.7 µM | inactive | 8.88 µM | inactive |  |  |  |  |
| CC(C)(C)OC(=O)NC(Cc1ccc2cc(OCc3ccccc3F)ccc2c1)C(=O)O (racemic) |  |  |  |  | 11.1 µM |  |  | 1 |  |  |
| CC(C)(C)OC(=O)NC(Cc1ccc2cc(O)ccc2c1)C(=O)O (racemic) |  |  |  |  | > 300 µM |  |  | 1 |  |  |
| C[C@H]1[C@H](C)CC[C@]2(C(=O)O)CC[C@]3(C)C(=CC[C@@H]4[C@@]5(C)CC[C@H](O)C(C)(C)[C@@H]5CC[C@]43C)[C@H]12 [URSOLIC ACID] | 6.7 µM |  |  |  |  |  |  |  |  |  |
| O=C(NC(Cc1ccc2cc(OCc3ccc(Cl)cc3)ccc2c1)C(=O)O)c1ccccc1 (racemic) |  |  |  |  | 21.7 µM |  |  | 1 |  |  |
| COc1ccc(COc2ccc3cc(CC(NC(=O)c4ccccc4)C(=O)O)ccc3c2)cc1 (racemic) |  |  |  |  | 14.3 µM |  |  | 1 |  |  |
| O=C(NC(Cc1ccc2cc(O)ccc2c1)C(=O)O)c1ccccc1 (racemic) |  |  |  |  | > 300 µM |  |  | 1 |  |  |

Next, values leading:

| IC50 [1] | inhibition [2] | IC50 [3] | inhibition [4] | IC50 [5] | inhibition [6] | IC50 [7] | Ratio IC50 [8] | inhibition [9] | inhibition [10] | SMILES |
| --- | --- | --- | --- | --- | --- | --- | --- | --- | --- | --- |
| 6.11 µM | inactive | 8.93 µM |  | 4.22 µM | inactive | 12.5 µM | 1 |  |  | O=C(/C=C/c1ccc(Cl)cc1Cl)NC(Cc1ccc2cc(OCc3ccccc3F)ccc2c1)C(=O)O (racemic) |
| 3.67 µM | inactive | 2.49 µM |  | 1.57 µM | inactive | 13 µM | 1 |  |  | O=C(/C=C/c1ccc(Br)cc1)NC(Cc1ccc2cc(OCc3ccccc3F)ccc2c1)C(=O)O (racemic) |
| 9.21 µM | inactive | 14 µM | inactive | 5.9 µM | inactive |  | 1 |  |  | COc1ccc(/C=C/C(=O)NC(Cc2ccc3cc(OCc4ccccc4F)ccc3c2)C(=O)O)cc1 (racemic) |
| 3.84 µM | inactive | 3.08 µM |  | 1.25 µM | inactive | 2.43 µM | 3 | Active | tde | O=C(/C=C/c1ccccc1Cl)NC(Cc1ccc2cc(OCc3ccccc3F)ccc2c1)C(=O)O (racemic) |
| 18.2 µM | inactive | 11.6 µM | inactive | 6.48 µM | inactive |  | 1 |  |  | Cc1ccc(/C=C/C(=O)NC(Cc2ccc3cc(OCc4ccccc4F)ccc3c2)C(=O)O)cc1 (racemic) |
| 3.02 µM | inactive | 4.58 µM |  | 2.49 µM | inactive | 9.84 µM | 1 |  |  | O=C(/C=C/c1ccccc1F)NC(Cc1ccc2cc(OCc3ccccc3F)ccc2c1)C(=O)O (racemic) |
| 12.9 µM | inactive | 8.44 µM |  | 7.91 µM | inactive | 15.6 µM | 1 |  |  | O=C(Cc1ccc(Cl)cc1)NC(Cc1ccc2cc(OCc3ccccc3F)ccc2c1)C(=O)O (racemic) |
| 6.08 µM | inactive | 5.13 µM |  | 2.79 µM | inactive | 26.5 µM | 1 |  |  | O=C(/C=C/c1cccc(F)c1)NC(Cc1ccc2cc(OCc3ccccc3F)ccc2c1)C(=O)O (racemic) |
| 9.49 µM | inactive | 7.04 µM | inactive | 4.45 µM | inactive |  | 1 |  |  | COc1ccc(/C=C/C(=O)NC(Cc2ccc3cc(OCc4ccccc4F)ccc3c2)C(=O)O)cc1OC (racemic) |
| 15.3 µM | inactive | 5.63 µM |  | 4.71 µM | inactive | 10.7 µM |  |  |  | O=C(/C=C/c1ccc(Cl)c(Cl)c1)NC(Cc1ccc2cc(OCc3ccccc3F)ccc2c1)C(=O)O (racemic) |
| 9.43 µM | inactive | 19.4 µM | inactive | 6.55 µM | inactive |  | 1 |  |  | O=C(NC(Cc1ccc2cc(OCc3ccccc3F)ccc2c1)C(=O)O)c1ccccc1 (racemic) |
| 7.24 µM | inactive | 5.35 µM |  | 4 µM | inactive | 13.2 µM | 1 |  |  | O=C(/C=C/c1cccc(Cl)c1)NC(Cc1ccc2cc(OCc3ccccc3F)ccc2c1)C(=O)O (racemic) |
| 5.96 µM | inactive | 6.6 µM |  | 3.38 µM | inactive | 18.5 µM | 1 |  |  | O=C(/C=C/c1ccc(F)cc1)NC(Cc1ccc2cc(OCc3ccccc3F)ccc2c1)C(=O)O (racemic) |
| 4.33 µM | inactive | 2.63 µM |  | 2.59 µM | inactive | 16.3 µM | 1 |  |  | O=C(/C=C/c1ccc(Cl)cc1)NC(Cc1ccc2cc(OCc3ccccc3F)ccc2c1)C(=O)O (racemic) |
| 4.66 µM | inactive | 2.89 µM |  | 1.77 µM | inactive | 11 µM | 1 |  |  | O=C(/C=C/c1ccccc1Br)NC(Cc1ccc2cc(OCc3ccccc3F)ccc2c1)C(=O)O (racemic) |
